ChEMBL document CHEMBL3763122, “Synthesis, vasorelaxant activity and 2D-QSAR study of some novel pyridazine derivatives” (Eur J Med Chem, 2016)
Where a name gives a salt, the structure may show the parent alone.

assay: Vasorelaxant activity in Wistar rat thoracic aortic ring precontracted with norepinephrine hydrochloride; format: functional; conditions: Thoracic aorta
In short: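 Isolated rat thoracic aortic rings held at 2 g resting tension for 2 h. Contraction to norepinephrine hydrochloride (10^-6 M) measured before and after exposure to increasing concentrations of compound. Compounds dissolved in DMSO as a 0.01 M stock. DMSO-alone controls run at matching concentrations. Doxazosin mesylate served as reference standard.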

Structure (SMILES)	IC50
COc1ccccc1-c1ccc(-n2ncc(C#N)c2N)nn1	316 µM
COc1ccc(-c2ccc(-n3ccnc3)nn2)cc1	259 µM
N#Cc1cnn(-c2ccc(-c3ccccc3)nn2)c1N	287 µM
Clc1ccc(-c2ccc(-n3ccnc3)nn2)cc1	255 µM
COc1ccc(/C=N/Nc2ccc(-c3ccccc3OC)nn2)c(OC)c1	259 µM
COc1ccc(-c2ccc(NN)nn2)cc1	235 µM
COc1ccc(-c2ccc(-n3nc(C)cc3C)nn2)cc1	323 µM
COc1ccc(-c2ccc(-n3ncc(C#N)c3N)nn2)cc1	260 µM
COc1ccccc1-c1ccc(NN)nn1	279 µM
CCOC(=O)c1cnn(-c2ccc(-c3ccc(OC)cc3)nn2)c1N	216 µM
Cc1cc(C)n(-c2ccc(-c3ccc(Cl)cc3)nn2)n1	213 µM
COc1ccccc1-c1ccc(-n2nc(C)cc2C)nn1	299 µM
COc1ccccc1-c1ccc(N/N=C/c2ccc(C(F)(F)F)cc2)nn1	248 µM
c1ccc(-c2ccc(N3CCCC3)nn2)cc1	235 µM
Clc1ccc(-c2ccc(N3CCCC3)nn2)cc1	300 µM
COc1ccc(/C=N/Nc2ccc(-c3ccc(Cl)cc3)nn2)c(OC)c1	205 µM
CCOC(=O)c1cnn(-c2ccc(-c3ccccc3)nn2)c1N	254 µM
COc1ccc(/C=N/Nc2ccc(-c3ccc(Cl)cc3)nn2)cc1	217 µM
N#Cc1cnn(-c2ccc(-c3ccc(Cl)cc3)nn2)c1N	310 µM
CCOC(=O)c1cnn(-c2ccc(-c3ccccc3OC)nn2)c1N	225 µM
NNc1ccc(-c2ccc(Cl)cc2)nn1	275 µM
COc1ccccc1-c1ccc(-n2ccnc2)nn1	205 µM
COc1ccccc1-c1ccc(N2CCCC2)nn1	284 µM

Continued by falling IC50, values first:

IC50	Structure (SMILES)
273 µM	c1ccc(-c2ccc(-n3ccnc3)nn2)cc1
266 µM	COc1ccccc1-c1ccc(NNC(=O)NC2CCCCC2)nn1
255 µM	COc1cc(/C=N/Nc2ccc(-c3ccc(Cl)cc3)nn2)cc(OC)c1OC
230 µM	CCOC(=O)c1cnn(-c2ccc(-c3ccc(Cl)cc3)nn2)c1N
226 µM	COc1cc2nc(N3CCN(C(=O)C4COc5ccccc5O4)CC3)nc(N)c2cc1OC (stereo not given) [DOXAZOSIN MESYLATE]
221 µM	COc1ccccc1-c1ccc(N/N=C/c2cc(OC)c(OC)c(OC)c2)nn1
209 µM	FC(F)(F)c1ccc(/C=N/Nc2ccc(-c3ccc(Cl)cc3)nn2)cc1
207 µM	O=C(NNc1ccc(-c2ccc(Cl)cc2)nn1)Nc1ccccc1
206 µM	NNc1ccc(-c2ccccc2)nn1
200 µM	COc1ccc(/C=N/Nc2ccc(-c3ccccc3OC)nn2)cc1
198 µM	Cc1cc(C)n(-c2ccc(-c3ccccc3)nn2)n1
177 µM	O=C(NNc1ccc(-c2ccc(Cl)cc2)nn1)NC1CCCCC1
